The nature of series [1]: Intrinsic clearance in human liver microsomes at 1 uM incubated upto 40 mins. In kind it is ADME, Microsome. The settings on record: read-out: CLH. (In general: Liver microsomes are vesicles of endoplasmic reticulum, rich in cytochrome P450 enzymes.)
A short description of series [2]: Intrinsic clearance in rat liver microsomes at 1 uM incubated upto 40 mins. It is filed as ADME, Microsome. The settings on record: read-out: CLH.
The nature of series [3]: Stability of the compound at pH 7.4 by UHPLC-MS/MS analysis. In kind it is physicochemical. The conditions noted are these: buffer.
Series [4] is described as follows: Solubility of compound. In kind it is physicochemical.
The nature of series [5]: Unbound brain-to-plasma concentration ratio in rat at 1 mg/kg,iv administered for 4 hrs. In kind it is ADME, organism-based. The settings on record: brain and plasma (unbound), read-out: K(p,uu,brain).
Series [6] is described as follows: Clearance in rat at 1 mg/kg,iv administered for 4 hrs. In kind it is ADME, organism-based. The conditions noted are these: in vivo.
Series [7] can be described thus: Clearance in mouse at 1 mg/kg,iv administered for 4 hrs. It is filed as ADME, organism-based. The settings on record: in vivo.
Series [8] is described as follows: Volume of distribution at steady state in rat at 1 mg/kg,iv administered for 4 hrs. In kind it is ADME, organism-based. The settings on record: in vivo, read-out: Vdss.
Series [9] is described as follows: Half life in rat at 1 mg/kg,iv administered for 4 hrs. It is filed as ADME, organism-based. The conditions noted are these: in vivo.
Series [10] in a line: Volume of distribution at steady state in mouse at 1 mg/kg,iv administered for 4 hrs. In kind it is ADME, organism-based. The settings on record: in vivo, read-out: Vdss.
The nature of series [11]: Half life in mouse at 1 mg/kg,iv administered for 4 hrs. The settings on record: in vivo. In kind it is ADME, organism-based.
Series [12] in a line: Drug concentration in rat brain at 80 mg/kg,ip administered for 24 hr by LC-MS/MS analysis. It is filed as ADME, organism-based. The settings on record: in vivo. An outline of the steps: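 Post-natal day 10 rats given 80 mg/kg I.P.; groups sacrificed 0.5−24 h after dosing. Cortical samples from each hemisphere taken for brain drug concentration and tau phosphorylation.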

Series [13] can be described thus: Dissociation constant, pKa of compound. It is filed as physicochemical.

Values after ≈ are worked out from the molar mass of the structure shown.

`CC(C)(O)C#Cc1cc2c(ccn2-c2ccnc(N)n2)cc1F`: the CLint scaled at 1 µM in series [1] stood at 21 mL/min/kg; in series [2], 69 mL/min/kg. Moreover, in [3], the Stability is listed as 100%.
In the case of `CC[C@](C)(O)C#Cc1cc2c(ccn2-c2cc(OC)nc(N)n2)cn1`, the CLint scaled at 1 µM turned out to be 16 mL/min/kg in series [1] and 219 mL/min/kg in [2]. For the same compound, the concentration in solution in [4] (solubility) came to 45 µg/mL (≈ 133 µM). Besides, in [5], the Kp uu at 4 h came to 0.32. The clearance (as a rule, the volume of plasma or blood freed of the substance per unit of time) in series [6] amounted to 62 mL/min/kg; in series [7] it was 67 mL/min/kg. The Vd in series [8] was determined as 4.87 L/kg; in [10], 0.474 L/kg. Moreover, the figures for the half-life in series [9] and in series [11] were 3.6 h and 6 min, respectively. The Drug uptake entry in series [12] is listed as “Not Active”.
Take `Cn1nc(-c2ccnc(N)n2)c2cc(C#CC(C)(C)O)ccc21`: in series [3], the Stability was determined as 100%.
For the compound `COc1cc2ccn(-c3ccnc(N)n3)c2cc1C#CC(C)(C)O`, the figures for the CLint scaled at 1 µM in [1] and in series [2] were 31 mL/min/kg and 56 mL/min/kg, respectively.
On the same counts, the results for `CC(C)(O)C#Cc1cc2c(cn1)c(C1CCOCC1)cn2-c1ccnc(N)n1` are 6 mL/min/kg and 38 mL/min/kg.
`CN1CCC[C@@H](c2cn(-c3ccnc(N)n3)c3cc(C#CC(C)(C)O)ncc23)C1`: the results for the CLint scaled at 1 µM in [1] and in [2] were less than 5 mL/min/kg and less than 11 mL/min/kg, respectively. The compound also had a Stability in series [3] of 99.3%.
For `CC(C)(O)C#Cc1cc2c(cn1)CCN2c1ccnc(N)n1`, the CLint scaled at 1 µM in series [1] is less than 5 mL/min/kg; in series [2], 24 mL/min/kg. For the same compound, the pKa (usually the negative logarithm of the acid dissociation constant) in series [13] turned out to be 7.4. In series [3], this compound gave a Stability of 82.7%.
For the compound `CC(C)(O)C#Cc1cc2c(cn1)c(C1CC1)cn2-c1ccnc(N)n1`, the CLint scaled at 1 µM in series [1] was determined as 10 mL/min/kg; in series [2], 374 mL/min/kg.
As to `CC(C)(O)C#Cc1cc2c(ccn2-c2ccnc(N)n2)cn1`, the figures for the CLint scaled at 1 µM in series [1] and in series [2] were 19 mL/min/kg and 42 mL/min/kg, respectively. Besides, the pKa in series [13] worked out at 5.7.
`CC(C)(O)C#Cc1cc2c(ccn2-c2ccnc(N)n2)c(N2CCOCC2)n1`: the CLint scaled at 1 µM in series [1] is less than 5 mL/min/kg; in [2] it was 42 mL/min/kg.
In the case of `CC(C)(O)C#Cc1cc2c(cn1)cnn2-c1ccnc(N)n1`, the CLint scaled at 1 µM is less than 5 mL/min/kg in series [1] and 27 mL/min/kg in [2]. Further, the pKa in [13] was determined as 4.9.
As to `CC[C@](C)(O)C#Cc1cc2c(cn1)cnn2-c1ccnc(N)n1`, the figures for the CLint scaled at 1 µM in [1] and in [2] were less than 5 mL/min/kg and 36 mL/min/kg, respectively. Moreover, the Stability in series [3] is reported as 99.9%. For the same compound, in [4], the solubility – broadly, the concentration that dissolves in the medium under given conditions – worked out at 46 µg/mL (≈ 149 µM). Further, the Kp uu at 4 h in series [5] amounted to 0.08. The clearance in series [6] amounted to 17 mL/min/kg. Further, the Vd in series [8] was found to be 2.48 L/kg. Moreover, the half-life (commonly the time needed for the level to fall by half in the phase considered) in series [9] was 4.3 h.
With `COc1nc(C#CC(C)(C)O)cc2c1ccn2-c1ccnc(N)n1`, the CLint scaled at 1 µM in [1] turned out to be 10 mL/min/kg; in [2] it was 62 mL/min/kg.
As for `CC[C@](C)(O)C#Cc1cc2c(ccn2-c2ccnc(N)n2)cn1`, the CLint scaled at 1 µM in series [1] stood at 11 mL/min/kg; in series [2], 155 mL/min/kg. Moreover, the Stability in [3] came out at 99.7%. Further, in [4], the solubility was 44 µg/mL (≈ 143 µM). Moreover, the Kp uu at 4 h in series [5] was found to be 0.1. The clearance in series [6] stood at 64 mL/min/kg. Besides, the Vd in [8] came to 2.17 L/kg. The half-life in [9] is 3.6 h.

The values are drawn from ChEMBL document CHEMBL5236545, “Discovery of Potent and Brain-Penetrant Tau Tubulin Kinase 1 (TTBK1) Inhibitors that Lower Tau Phosphorylation In Vivo” (J Med Chem, 2021).
